Data reported in article PMC3966939 (Stroke; a journal of cerebral circulation, 2014).

Key:
[1] = system: rat model of embolic middle cerebral artery occlusion (MCAO); test: Incidence of gross hemorrhage on H&E stained coronal sections; format: in vivo; details: treatment started 4h after MCAO; H&E sections 7 days after MCAO
Outline: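 In embolic-MCAO male Wistar rats, treatment began 1 or 4 h after occlusion. The peptide was given at 0.8 mg/kg/day (IA for 2 h, then SC pump for 3 days), with or without IV tPA 10 mg/kg at 4 h. Rats were killed at day 7. Seven H&E coronal sections per animal were scored for blood visible to the unaided eye, expressed as group percentage. Fisher exact test was applied.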

[2] = system: rat model of embolic middle cerebral artery occlusion (MCAO); test: MRI measurement of ischemic lesion; format: in vivo; details: treatment started 4h after MCAO; MRI at 1, 72 and 144 h after MCAO; n=10/group
Outline: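 Rats received IV tPA (10 mg/kg) alone or tPA plus peptide, starting 4 h after embolic MCAO. Imaging was done on a 7 T scanner with T2-weighted and diffusion-weighted images at 1, 72 and 144 h. Ischemic area was taken from the T2 map using a threshold of two SD above the contralateral hemisphere. Groups were compared by one-way ANOVA.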

TGF-β1 = test: Immunohistochemistry: TGF-β1 immunoreactive vessels; format: in vivo, rat; details: treatment 4h after MCAO, 24h; compared to the saline treatment
Outline: (§1)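 Embolic-MCAO male Wistar rats were treated 4 h after stroke onset with one of three regimens: IV tPA (10 mg/kg) alone, tPA plus peptide (0.8 mg/kg/day, IA then SC pump), or saline (n=4–6). Rats were killed 24 h after treatment began. Frozen 8 μm coronal sections (bregma −0.4 to −1.4 mm) were immunostained, and immunoreactive vessels in ischemic brain were counted. One-way ANOVA with Hochberg adjustment was used.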

p-Smad2/3 = test: Immunohistochemistry: p-Smads2/3 immunoreactive vessels; format: in vivo, rat; details: treatment 4h after MCAO, 24h; compared to the saline treatment
Outline: as §1

PAI-1 = test: Immunohistochemistry: PAI-1 immunoreactive vessels; format: in vivo, rat; details: treatment 4h after MCAO, 24h; double immunostaining
Outline: as §1

NF-κB (p65) = test: Immunohistochemistry: p65 immunoreactive vessels; format: in vivo, rat; details: treatment 4h after MCAO, 24h; ipsilateral hemisphere
Outline: as §1

tissue plasminogen activator [tPA]
incidence of gross hemorrhage [1]: 38% | ischemic lesion by MRI (T2) [2]: increased over 144h | density of TGF-β1 immunoreactive vessels (TGF-β1): failed to reduce the densities | density of p-Smads2/3 immunoreactive vessels (p-Smad2/3): failed to reduce the densities | PAI-1 immunoreactive vessel density (PAI-1): further increased | p65 immunoreactive vessels (NF-κB (p65)): augmented
